In ChEMBL document CHEMBL4196174, “Discovery of Indole Derivatives as Novel and Potent Dengue Virus Inhibitors” (J Med Chem, 2018):
In brackets after ≈: the same amount, converted by molar mass.

How the values were obtained:
dengue virus type 2 = assay: Antiviral activity against Dengue virus 2 Rega infected in African green monkey Vero cells assessed as reduction in viral yield after 4 days by qRT-PCR analysis; type: functional, organism-based
How it was run: (§1)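 Virus yield reduction in Vero cells (seeded 5×10^4/well). Next day infected with DENV (MOI 0.01) in assay medium (MEM, 2% FBS, 0.075% bicarbonate, 2 mM L-glutamine). After 1 h, input virus was removed and cells rinsed 3 times. Medium with 3- or 5-fold compound serial dilutions was then added. Incubation was 4 days (DENV-2, DENV-4) or 7 days (DENV-1, DENV-3). Supernatant viral RNA was measured by RT-qPCR, and EC50 obtained by logarithmic interpolation.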

[1] = (§2) Cytotoxicity against African green monkey Vero cells assessed as cell growth inhibition after 4 days by MTS/PMS method; type: cell-based; conditions: chlorocebus sabaeus, Vero cells
How it was run: (§3)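 Cytotoxicity run as in the yield assay, but without virus. Vero cells (5×10^4/well) were exposed to 3- or 5-fold serial dilutions in MEM with 2% FBS. Viability was read by the MTS/PMS colorimetric method. CC50 was derived by logarithmic interpolation.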

Salmonella typhimurium [2] = assay: Mutagenicity in Salmonella typhimurium in presence of human liver S9 fraction by Ames test; type: toxicity, organism-based; conditions: salmonella enterica subsp. enterica serovar typhimurium
Salmonella typhimurium [3] = assay: Mutagenicity in Salmonella typhimurium in absence of human liver S9 fraction by Ames test; type: toxicity, organism-based; conditions: salmonella enterica subsp. enterica serovar typhimurium
dengue virus type 1 = assay: Antiviral activity against Dengue virus 1 Djibouti D1/H/IMTSSA/98/606 infected in African green monkey Vero cells assessed as reduction in viral yield after 7 days by qRT-PCR analysis; type: functional, organism-based; conditions: Djibouti D1/H/IMTSSA/98/606, Vero, 168 h; how it was run: as §1
dengue virus type 3 = assay: Antiviral activity against Dengue virus 3 H87 infected in African green monkey Vero cells assessed as reduction in viral yield after 7 days by qRT-PCR analysis; type: functional, organism-based; conditions: 168 h; how it was run: as §1
dengue virus type 4 = assay: Antiviral activity against Dengue virus 4 DAKHD34460 infected in African green monkey Vero cells assessed as reduction in viral yield after 4 days by qRT-PCR analysis; type: functional, organism-based; conditions: 96 h; how it was run: as §1
[4] = Solubility of the compound in DMSO solution at pH 7.4; type: physicochemical
How it was run: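 Solubility measured at pH 7.4, starting from a DMSO solution.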

[5] = Drug metabolism in human liver microsomes after 15 mins; type: ADME, microsome; conditions: for metabolised at 0.25 h: liver microsomes, read-out: Drug metabolism
How it was run: (§4)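 Percentage of compound metabolized after 15 min incubation with human or rat liver microsomes.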

[6] = Drug metabolism in rat liver microsomes after 15 mins; type: ADME, microsome; conditions: for metabolised at 0.25 h: liver microsomes, read-out: Drug metabolism; how it was run: as §4
Vero = assay: as §2; type: cell-based; conditions: chlorocebus sabaeus, vero, 96 h; how it was run: as §3

Row | SMILES | EC50 (dengue virus type 2; Dengue virus, Rega, Vero, 96 h) | CC50 at 96 h [1] | other results
1 | COc1nc(NC(C(=O)c2c[nH]c3ccccc23)c2ccccc2)ns1 (configuration not stated) | 3.3 µM | 90 µM | 
2 | CCOc1cc(NC(C(=O)c2c[nH]c3ccccc23)c2ccccc2)cc(OC)c1 (configuration not stated) | 0.018 µM | 13 µM | 
3 | COc1cccc(NC(C(=O)c2c[nH]c3ccccc23)c2cc3ccccn3n2)c1 (configuration not stated) | 0.028 µM | 26 µM | 
4 | O=C(c1c[nH]c2ccccc12)C(NC1CCCC1)c1ccccc1 (configuration not stated) | 15 µM | 86 µM | 
5 | COc1cc(NC(C(=O)c2c[nH]c3ccc(CO)cc23)c2ccccc2)cc(OC)c1 (configuration not stated) | 0.106 µM | 65 µM | 
6 | COc1cccc(NC(C(=O)c2c[nH]c3cc(Cl)ccc23)c2ccccc2)c1 (configuration not stated) | 0.013 µM | 13 µM | 
7 | O=C(c1c[nH]c2ccccc12)C(Nc1cc(F)cc(F)c1)c1ccccc1 (configuration not stated) | 1.7 µM | 23 µM | 
8 | COc1cccc(NC(C(=O)c2c[nH]c3cc(OC)ccc23)c2ccccc2)c1 (configuration not stated) | 0.043 µM | 13 µM | 
9 | COc1cccc(NC(C(=O)c2c[nH]c3ccccc23)c2ccsc2)c1 (configuration not stated) | 0.134 µM | 15 µM | 
10 | COc1cc(NC(C(=O)c2c[nH]c3ccccc23)c2ccccc2)cc(OCCN(C)C)c1 (configuration not stated) | 1.7 µM | 13 µM | 
11 | COc1cccc(NC(C(=O)c2c[nH]c3ccccc23)c2ccccc2)c1 (configuration not stated) | 0.073 µM | 18 µM | Activity (Salmonella typhimurium [2]): Non-Toxic; Activity (Salmonella typhimurium [3]): Non-Toxic
12 | COc1cccc(NC(C(=O)c2c[nH]c3ccccc23)c2cccc(C)c2)c1 (configuration not stated) | 0.269 µM | 20 µM | 
13 | COc1cc(NC(C(=O)c2c[nH]c3ccccc23)c2cccnc2)cc(OC)c1 (configuration not stated) | 0.015 µM | 69 µM | EC50 (dengue virus type 1): 0.173 µM; EC50 (dengue virus type 3): 0.31 µM; EC50 (dengue virus type 4): 2.5 µM
14 | COc1cc(NC(C(=O)c2c[nH]c3ccccc23)c2ccc(F)cc2)cc(OC)c1 (configuration not stated) | 0.004 µM | 13 µM | 
15 | COc1cc(NC(C(=O)c2c[nH]c3ccc(CCO)cc23)c2ccccc2)cc(OC)c1 (configuration not stated) | 0.181 µM | 56 µM | 
16 | COc1cccc(NC(C(=O)c2c[nH]c3cccc(Cl)c23)c2ccccc2)c1 (configuration not stated) | 0.024 µM | 18 µM | 
17 | COc1cc(CO)cc(NC(C(=O)c2c[nH]c3ccccc23)c2ccccc2)c1 (configuration not stated) | 0.065 µM | 71 µM | solubility ([4]; read-out: solubility): 50 µM (≈ 19.3 µg/mL); metabolised at 0.25 h [5]: 18%; metabolised at 0.25 h [6]: 85%
18 | COc1ccnc(NC(C(=O)c2c[nH]c3ccccc23)c2ccccc2)c1 (configuration not stated) | 6.3 µM | 95 µM | 
19 | COc1cccc(NC(C(=O)c2c[nH]c3ccccc23)c2ccc3nccnc3c2)c1 (configuration not stated) | 1.2 µM | 19 µM | 
20 | O=C(c1c[nH]c2ccccc12)C(Nc1ccc2[nH]c(=O)oc2c1)c1ccccc1 (configuration not stated) | 6.1 µM | 15 µM | 
21 | COc1cccc(NC(C(=O)c2c[nH]c3ccccc23)c2ccc(C#N)cc2)c1 (configuration not stated) | 0.041 µM | 14 µM | 
22 | COc1cc(NC(C(=O)c2c[nH]c3cccc(CO)c23)c2ccccc2)cc(OC)c1 (configuration not stated) | 0.288 µM | 71 µM | 
23 | COc1cccc(NC(C(=O)c2c[nH]c3c(C)cccc23)c2ccccc2)c1 (configuration not stated) | 0.051 µM | > 135 µM | 
24 | COc1cccc(NC(C(=O)c2c[nH]c3ccccc23)c2ccncc2)c1 (configuration not stated) | 0.138 µM | 16 µM | 
25 | COc1cc(NC(C(=O)c2c[nH]c3cccc(CCCO)c23)c2ccccc2)cc(OC)c1 (configuration not stated) | 1.4 µM | 55 µM | 
26 | COc1cc(F)cc(NC(C(=O)c2c[nH]c3ccccc23)c2ccccc2)c1 (configuration not stated) | 0.02 µM | 22 µM | 
27 | N#Cc1cccc(NC(C(=O)c2c[nH]c3ccccc23)c2ccccc2)c1 (configuration not stated) | 2.1 µM | 14 µM | 
28 | COc1cc(NC(C(=O)c2c[nH]c3ccccc23)c2ccccc2)cc(OCCCO)c1 (configuration not stated) | 0.085 µM | 50 µM | solubility ([4]; read-out: solubility): 30 µM (≈ 12.9 µg/mL); metabolised at 0.25 h [5]: 8%; metabolised at 0.25 h [6]: 67%

Row | SMILES | EC50 (dengue virus type 2; Dengue virus, Rega, Vero, 96 h) | CC50 at 96 h [1] | other results
29 | COc1cccc(NC(C(=O)c2c[nH]c3ccccc23)c2ccccc2C)c1 (configuration not stated) | 0.096 µM | 14 µM | 
30 | COc1cccc(NC(C(=O)c2c[nH]c3ccccc23)c2cccnc2)c1 (configuration not stated) | 0.138 µM | 71 µM | 
31 | COc1cccc(NC(C(=O)c2c[nH]c3ccc(F)cc23)c2ccccc2)c1 (configuration not stated) | 0.034 µM | 13 µM | 
32 | COc1cccc(NC(C(=O)c2c[nH]c3cccc(F)c23)c2ccccc2)c1 (configuration not stated) | 0.122 µM | 21 µM | 
33 | COc1ccc(OC)c(NC(C(=O)c2c[nH]c3ccccc23)c2ccccc2)c1 (configuration not stated) | 2.5 µM | 15 µM | 
34 | O=C(c1c[nH]c2ccccc12)C(Nc1cccc(F)c1)c1ccccc1 (configuration not stated) | 2.4 µM | 12 µM | 
35 | CS(=O)(=O)c1cccc(NC(C(=O)c2c[nH]c3ccccc23)c2ccccc2)c1 (configuration not stated) | 6.5 µM | 65 µM | 
36 | COc1cccc(NC(C(=O)c2c[nH]c3ccccc23)c2cnccn2)c1 (configuration not stated) | 0.837 µM | 65 µM | 
37 | COc1cccc(NC(C(=O)c2c[nH]c3ccccc23)c2ccc(C)nc2)c1 (configuration not stated) | 0.073 µM | 73 µM | 
38 | COc1cncc(NC(C(=O)c2c[nH]c3ccccc23)c2ccccc2)n1 (configuration not stated) | 0.484 µM | 68 µM | 
39 | COc1cc(NC(C(=O)c2c[nH]c3ccccc23)c2ccc(F)cc2)cc(OCCO)c1 (configuration not stated) | 0.013 µM | 46 µM | solubility ([4]; read-out: solubility): 27 µM (≈ 11.7 µg/mL); metabolised at 0.25 h [5]: 7%; metabolised at 0.25 h [6]: 23%
40 | COc1cccc(NC(C(=O)c2c[nH]c3ccccc23)c2ccc(C)cc2)c1 (configuration not stated) | 0.022 µM | 20 µM | 
41 | COc1cccc(NC(C(=O)c2c[nH]c3ccccc23)c2cc(C)on2)c1 (configuration not stated) | 0.59 µM | 50 µM | 
42 | COc1cc(NC(C(=O)c2c[nH]c3ccc(F)cc23)c2ccccc2)cc(OC)c1 (configuration not stated) | 0.007 µM | 13 µM | EC50 (dengue virus type 1): 0.247 µM; EC50 (dengue virus type 3): 0.68 µM; EC50 (dengue virus type 4): 4.8 µM; Activity (Salmonella typhimurium [2]): Non-Toxic; Activity (Salmonella typhimurium [3]): Non-Toxic
43 | COc1cccc(NC(C(=O)c2c[nH]c3cc(F)ccc23)c2ccccc2)c1 (configuration not stated) | 0.045 µM | 15 µM | 
44 | COc1cccc(NC(C(=O)c2c[nH]c3c(F)cccc23)c2ccccc2)c1 (configuration not stated) | 0.057 µM | 14 µM | 
45 | COc1cccc(NC(C(=O)c2c[nH]c3ccccc23)c2ccco2)c1 (configuration not stated) | 0.297 µM | 16 µM | 
46 | O=C(c1c[nH]c2ccccc12)C(Nc1cccc(OC(F)(F)F)c1)c1ccccc1 (configuration not stated) | 0.926 µM | 5 µM | 
47 | COc1cccc(NC(C(=O)c2c[nH]c3ccccc23)c2ccccc2)c1OC (configuration not stated) | 4.2 µM | > 129 µM | 
48 | COc1cccc(NC(C(=O)c2c[nH]c3ccccc23)c2ccc(F)cc2)c1 (configuration not stated) | 0.025 µM | 14 µM | 
49 | COc1cccc(NC(C(=O)c2c[nH]c3ccccc23)c2ccc(S(C)(=O)=O)cc2)c1 (configuration not stated) | 1.6 µM | > 115 µM | 
50 | COc1cccc(NC(C(=O)c2c[nH]c3ccccc23)c2cncnc2)c1 (configuration not stated) | 0.391 µM | 100 µM | 
51 | COc1cc(NC(C(=O)c2c[nH]c3c(CCS(C)(=O)=O)cccc23)c2ccccc2)cc(OC)c1 (configuration not stated) | 0.406 µM | > 102 µM | 
52 | COc1cccc(NC(C(=O)c2c[nH]c3ccccc23)c2ccccc2)n1 (configuration not stated) | 0.288 µM | 16 µM | 
53 | O=C(c1c[nH]c2ccccc12)C(Nc1cccnc1)c1ccccc1 (configuration not stated) | 5 µM | 54 µM | 
54 | COc1cc(NC(C(=O)c2c[nH]c3ccccc23)c2ccccc2)cc(OCCO)c1 (racemic) |  |  | EC50 (dengue virus type 2; vero): 0.059 µM; CC50 (Vero): 47 µM; solubility [4]: 60 µM (≈ 25 µg/mL); Drug metabolism ([5]; microsomes, 0.25 h): 13%; Drug metabolism ([6]; microsomes, 0.25 h): 37%
55 | COc1cc(NC(C(=O)c2c[nH]c3ccccc23)c2ccccc2)cc(OCCO)c1 (single isomer, unassigned; (-)) |  |  | EC50 (dengue virus type 2; vero): 0.456 µM; CC50 (Vero): 77 µM
